The record followed here is ChEMBL document CHEMBL1129787, “Synthesis of potent cyclic hexapeptide NK-1 antagonists. Use of a minilibrary in transforming a peptidal somatostatin receptor ligand into an NK-1 receptor ligand via a polyvalent peptidomimetic” (J Med Chem, 1996).

Molecules are shown by their SMILES. Non-standard residues stand in square brackets, D forms with d. Residues, ends and D or L forms follow the SMILES beside them. Phe(4-F) = N[C@@H](Cc1ccc(F)cc1)C(=O)O; 1Nal = N[C@@H](Cc1cccc2ccccc12)C(=O)O

The target of the first assay is Somatostatin receptor. The experiment in a line: Ability to inhibit binding of […]-CGP 23996 to somatostatin receptor on membranes from pituitary.
`NCCCCCOC[C@H]1O[C@@H](OCCc2c[nH]c3ccccc23)[C@H](OCc2ccccc2)[C@@H](OCc2ccccc2)[C@@H]1OCc1ccccc1`: the IC50 (in general, the midpoint of a concentration-inhibition curve) stood at 5000 nM.

The target in another assay is T1, Substance-P receptor (Homo sapiens, UniProt P25103). The experiment in a line: Inhibition of Tachykinin receptor 1. Summed up: (§1)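 NK-1 receptor inhibition assay. IC50 is reported in nM as the mean ± SD.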
T1 sequence (P25103 whole entry): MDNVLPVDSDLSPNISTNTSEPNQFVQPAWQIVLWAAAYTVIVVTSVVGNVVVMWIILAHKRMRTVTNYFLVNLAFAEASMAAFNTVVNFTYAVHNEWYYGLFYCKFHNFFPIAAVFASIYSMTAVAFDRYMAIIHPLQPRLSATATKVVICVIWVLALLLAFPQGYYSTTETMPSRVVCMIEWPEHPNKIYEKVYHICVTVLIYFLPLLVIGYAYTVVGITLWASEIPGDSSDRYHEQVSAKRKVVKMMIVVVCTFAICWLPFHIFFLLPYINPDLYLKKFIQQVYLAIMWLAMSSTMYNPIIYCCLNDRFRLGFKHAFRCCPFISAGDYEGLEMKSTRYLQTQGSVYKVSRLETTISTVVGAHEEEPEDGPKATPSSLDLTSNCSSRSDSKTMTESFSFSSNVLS
Take `COc1ccc(C[C@@H]2NC(=O)[C@@H](Cc3c[nH]c4ccccc34)NC(=O)[C@H](Cc3ccccc3)NC(=O)[C@@H]3CCCN3C(=O)[C@H](Cc3ccccc3)NC(=O)[C@H]([C@@H](C)O)NC2=O)cc1` (cyclo(FPF[dW]Y(Me)T)): the midpoint of inhibition, the IC50, lay at 59 nM. Turning to `C[C@@H]1NC(=O)[C@@H]2CCCN2C(=O)[C@H](Cc2ccccc2)NC(=O)[C@H]([C@@H](C)O)NC(=O)[C@H](Cc2ccccc2)NC(=O)[C@@H](Cc2c[nH]c3ccccc23)NC1=O`, the IC50 was 549 nM. For `CC(C)[C@@H]1NC(=O)[C@H](CCCCN)NC(=O)[C@@H](Cc2c[nH]c3ccccc23)NC(=O)[C@H](Cc2ccc(O)cc2)NC(=O)[C@H](C)N(C)C(=O)[C@H](Cc2ccccc2)NC1=O` [SEGLITIDE], the IC50 was greater than 1000 nM. The compound `C[C@@H](O)[C@@H]1NC(=O)[C@H](Cc2ccc(F)cc2)NC(=O)[C@@H](Cc2c[nH]c3ccccc23)NC(=O)[C@H](Cc2ccccc2)NC(=O)[C@@H]2CCCN2C(=O)[C@H](Cc2ccccc2)NC1=O` (cyclo(FPF[dW][Phe(4-F)]T)) gave a 50% inhibitory concentration (IC50) of 28 nM. The same measure, in the same setting: next, `C[C@H](O)[C@@H]1NC(=O)[C@H](Cc2ccccc2)NC(=O)[C@@H](Cc2c[nH]c3ccccc23)NC(=O)[C@@H](Cc2ccccc2)NC(=O)[C@@H]2CCCN2C(=O)[C@H](Cc2ccccc2)NC1=O`: 496 nM; `C[C@@H](O)[C@@H]1NC(=O)[C@H](Cc2ccccc2)NC(=O)[C@@H](Cc2c[nH]c3ccccc23)NC(=O)[C@H](CC2CCCCC2)NC(=O)[C@@H]2CCCN2C(=O)[C@H](Cc2ccccc2)NC1=O`: 198 nM; `C[C@@H](O)[C@@H]1NC(=O)[C@H](Cc2ccccc2)NC(=O)[C@@H](Cc2c[nH]c3ccccc23)NC(=O)[C@H](Cc2cccc3ccccc23)NC(=O)[C@@H]2CCCN2C(=O)[C@H](Cc2ccccc2)NC1=O` (cyclo([1Nal][dW]FTFP)): 15 nM.

With `C[C@@H](O)[C@@H]1NC(=O)[C@H](Cc2ccccc2)NC(=O)[C@@H](Cc2c[nH]c3ccccc23)NC(=O)[C@H](CO)NC(=O)[C@@H]2CCCN2C(=O)[C@H](Cc2ccccc2)NC1=O`, the IC50 is 596 nM. In turn, `C[C@H](O)[C@@H]1NC(=O)[C@H](Cc2ccccc2)NC(=O)[C@@H](Cc2c[nH]c3ccccc23)NC(=O)[C@H](Cc2ccccc2)NC(=O)[C@@H]2CCCN2C(=O)[C@H](Cc2ccccc2)NC1=O` registered an IC50 of 95 nM. The compound `C[C@@H](O)[C@@H]1NC(=O)[C@H](CCCCN)NC(=O)[C@@H](Cc2c[nH]c3ccccc23)NC(=O)[C@H](Cc2ccccc2)NC(=O)[C@@H]2CCCN2C(=O)[C@H](Cc2ccccc2)NC1=O` (cyclo(PF[dW]KTF)) registered a half-inhibitory concentration (IC50) greater than 1000 nM. Consider `C[C@@H](O)[C@@H]1NC(=O)[C@H](Cc2ccccc2)NC(=O)[C@@H](Cc2c[nH]c3ccccc23)NC(=O)[C@H](CC(=O)O)NC(=O)[C@@H]2CCCN2C(=O)[C@H](Cc2ccccc2)NC1=O` (cyclo(D[dW]FTFP)), for which half-maximal inhibition (IC50) was put at 1390 nM. `C[C@@H](O)[C@@H]1NC(=O)[C@H](Cc2ccc(F)cc2)NC(=O)[C@@H](Cc2c[nH]c3ccccc23)NC(=O)[C@H](Cc2cccc3ccccc23)NC(=O)[C@@H]2CCCN2C(=O)[C@H](Cc2ccccc2)NC1=O` (cyclo([1Nal][dW][Phe(4-F)]TFP)) registered an IC50 of 2 nM. The compound `C[C@@H](O)[C@@H]1NC(=O)[C@H](Cc2ccccc2)NC(=O)[C@@H](Cc2c[nH]c3ccccc23)NC(=O)[C@H](CCc2ccccc2)NC(=O)[C@@H]2CCCN2C(=O)[C@H](Cc2ccccc2)NC1=O` registered an IC50 of 85 nM. `CC(C)C[C@@H]1NC(=O)[C@@H](Cc2c[nH]c3ccccc23)NC(=O)[C@H](Cc2ccccc2)NC(=O)[C@@H]2CCCN2C(=O)[C@H](Cc2ccccc2)NC(=O)[C@H]([C@@H](C)O)NC1=O`: the midpoint of inhibition, the IC50, lay at 2730 nM. On to `C[C@@H](O)[C@@H]1NC(=O)[C@H](Cc2ccc(O)cc2)NC(=O)[C@@H](Cc2c[nH]c3ccccc23)NC(=O)[C@H](Cc2ccccc2)NC(=O)[C@@H]2CCCN2C(=O)[C@H](Cc2ccccc2)NC1=O` (cyclo(FPF[dW]YT)), for which inhibition was half-maximal at 1050 nM (IC50). Same read-out and setting: next, `C[C@@H]1NC(=O)[C@@H](Cc2c[nH]c3ccccc23)NC(=O)[C@H](Cc2ccccc2)NC(=O)[C@@H]2CCCN2C(=O)[C@H](Cc2ccccc2)NC(=O)[C@H]([C@@H](C)O)NC1=O`: 4090 nM.

A further assay deals with Somatostatin receptor. In words: Ability to inhibit binding of […]-CGP 23996 to somatostatin receptor on membranes from cerebral cortex. It counts as tissue-based.
With `NCCCCCOC[C@H]1O[C@@H](OCCc2c[nH]c3ccccc23)[C@H](OCc2ccccc2)[C@@H](OCc2ccccc2)[C@@H]1OCc1ccccc1`, the IC50 came to 5000 nM.

For a further assay, the target named is T1, Substance-P receptor. In words: Percent Inhibition against Tachykinin receptor 1 at 2 uM.
`C[C@@H](O)[C@@H]1NC(=O)[C@H](Cc2ccccc2)NC(=O)[C@@H](Cc2c[nH]c3ccccc23)NC(=O)[C@@H]2CCCN2C(=O)[C@@H]2CCCN2C(=O)[C@H](Cc2ccccc2)NC1=O`: the inhibition (in general, the relative decrease from the control value, in per cent) was found to be 51%.

For another assay, the target named is Beta-2 adrenergic receptor (Homo sapiens, UniProt P07550). The experiment in a line: Binding affinity towards cloned human Beta-2 adrenergic receptor.
Chain of Beta-2 adrenergic receptor (P07550 whole entry): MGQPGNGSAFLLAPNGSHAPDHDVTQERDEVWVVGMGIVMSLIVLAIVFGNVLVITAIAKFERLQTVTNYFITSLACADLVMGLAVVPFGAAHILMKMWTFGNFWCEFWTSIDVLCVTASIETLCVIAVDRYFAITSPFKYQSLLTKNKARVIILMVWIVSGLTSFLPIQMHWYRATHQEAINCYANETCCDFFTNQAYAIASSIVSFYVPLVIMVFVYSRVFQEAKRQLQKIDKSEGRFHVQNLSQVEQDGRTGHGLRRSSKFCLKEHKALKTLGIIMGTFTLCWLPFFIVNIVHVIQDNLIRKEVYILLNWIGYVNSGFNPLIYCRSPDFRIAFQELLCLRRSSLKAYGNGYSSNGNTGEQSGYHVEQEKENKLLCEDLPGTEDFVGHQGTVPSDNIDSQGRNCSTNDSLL
For `NCCCCCOC[C@H]1O[C@@H](OCCc2c[nH]c3ccccc23)[C@H](OCc2ccccc2)[C@@H](OCc2ccccc2)[C@@H]1OCc1ccccc1`, the IC50 is 3000 nM. Regarding `NCCCCCOC[C@H]1O[C@@H](OCCc2c[nH]c3ccccc23)[C@H](OCc2ccccc2)C[C@@H]1OCc1ccccc1`, the IC50 was determined as 3000 nM.

A further assay addresses T1, Substance-P receptor. In words: Binding affinity towards Tachykinin receptor 1. The procedure, abridged: as §1
As for `NCCCCCOC[C@H]1O[C@@H](OCCc2c[nH]c3ccccc23)[C@H](OCc2ccccc2)C[C@@H]1OCc1ccccc1`, the IC50 is 180 nM. The compound `CC(=O)NCCCCCOC[C@H]1O[C@@H](OCCc2c[nH]c3ccccc23)[C@H](OCc2ccccc2)[C@@H](OCc2ccccc2)[C@@H]1OCc1ccccc1` showed a half-inhibitory concentration (IC50) of 60 nM.
